Bioassay records deposited in PubChem by several laboratories.
RanGTP-Impb inh: inhibitors of RanGTP-importin-beta interaction, primary screen, biochemical, FRET, CFP-Ran, YFP-importin-beta, homogeneous | cell-free CFP-Ran/YFP-importin-beta FRET ratio | AID 2216 | inhibition, % (no concentration beside the values) | 1.1% of 300,000 active;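 active means more than half of the replicate wells show a fall in the fluorescence ratio signal beyond about 16%, limit read from the data, passing the limit was not always enough; inconclusive means exactly half of the replicate wells pass the set limit; inactive means fewer than half of replicates pass the limit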
TNF necrop inh: inhibitors of TNF-alpha induced necroptosis in Jurkat FADD-/- cells; 0.068% of 220,000 active; activation (protection from cell death), % at 10 µM; AID 463075; Jurkat FADD-/- TNF necroptosis rescue, ATP luminescence, 24 h; 0 = TNF only, 100 = no-TNF cells;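 active means activation, meaning protection from cell death, of at least 50% relative to plate controls; inactive means activation below 50%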;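 further: necroptosis triggered by 40 ng/mL TNF-alpha added together with compound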
L929 necroptosis: blocks zVAD induced death of L929 cells; 0.38% of 220,000 active; L929 zVAD necroptosis rescue, ATP luminescence, 24 h; with zVAD 60 µM; viability rescue, % at 10 µM;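 active means activation, scaled between plate controls, above about 75%, limit read from the data; inactive means activation under that limit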
Runt-SMMHC FRET: blocks binding of human RUNX1 Runt domain to CBFb-SMMHC; inhibition, % at 20 µM; Cerulean-Runt/Venus-CBFb-SMMHC FRET ratio 530/480, 1 h; Q01196+Q13951; 0.74% of 220,000 active;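 active means mean inhibition across duplicate retests at 20 µM reaching about 50%, limit read from the data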;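 further: inhibitors lower the FRET ratio by blocking Runt binding to CBFb-SMMHC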
Target sequence (Q01196 whole entry, looked up, the tested form may be a part): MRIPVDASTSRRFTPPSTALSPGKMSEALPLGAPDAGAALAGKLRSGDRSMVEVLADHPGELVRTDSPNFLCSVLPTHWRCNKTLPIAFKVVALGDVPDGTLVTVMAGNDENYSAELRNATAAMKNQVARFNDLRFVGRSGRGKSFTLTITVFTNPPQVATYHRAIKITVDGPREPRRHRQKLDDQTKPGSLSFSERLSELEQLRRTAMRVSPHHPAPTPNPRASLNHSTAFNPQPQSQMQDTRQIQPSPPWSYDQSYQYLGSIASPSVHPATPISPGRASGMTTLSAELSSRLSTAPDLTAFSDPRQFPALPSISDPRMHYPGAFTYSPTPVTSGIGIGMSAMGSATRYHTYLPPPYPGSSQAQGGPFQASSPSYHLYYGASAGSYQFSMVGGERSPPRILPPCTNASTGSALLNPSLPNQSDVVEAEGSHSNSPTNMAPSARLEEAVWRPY
Target sequence (Q13951 whole entry, looked up, the tested form may be a part): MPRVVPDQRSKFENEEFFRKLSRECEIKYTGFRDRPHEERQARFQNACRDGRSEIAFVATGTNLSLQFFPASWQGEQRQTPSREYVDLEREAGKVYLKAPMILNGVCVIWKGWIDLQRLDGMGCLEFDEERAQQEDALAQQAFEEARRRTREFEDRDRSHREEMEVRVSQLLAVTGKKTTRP
Runt-CBFb FRET: blocks binding of human RUNX1 Runt domain to CBFb. Q01196+Q13951. Cerulean-Runt/Venus-CBFb FRET ratio 530/480, 1 h. inhibition, % at 20 µM. 0.46% of 220,000 active. AID 1496;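 active means inhibition over about 50% at 20 µM in the single-dose screen, limit read from the data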
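Buffer or medium: Tris pH 7.5 buffer with BSA. Assay system: Cerulean-labeled Runt domain protein. Amount: each fluorescent fusion protein 100 nM. Read-out basis: loss of energy transfer signal. Incubation: 1 h compound exposure, room temperature. Probe or stimulus: Venus-CBFb binding partner, 100 nM. Detection: FRET, excitation 422 nm, emission at 530 and 480 nm.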
Hck-Nef inh: human Hck-Nef kinase inhibition. inhibition, % at 20 µM. AID 463187. P08631. 0.68% of 220,000 active. Recombinant Hck-YEEI plus Nef, Z-Lyte FRET kinase assay;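 active means Hck-Nef kinase inhibition above about 50%, limit read from the data; inactive means inhibition below that limit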
Hits are given with their value; i = inactive; ? = inconclusive; nt = not tested or not shown. This is a sample that favours compounds with a hit; in the whole collection about 2.1% have one here.

SMILES | RanGTP-Impb inh | TNF necrop inh | L929 necroptosis | Runt-SMMHC FRET | Runt-CBFb FRET | Hck-Nef inh
COc1cc([N+](=O)[O-])ccc1N1C(=O)C2C3C=CC(C4CC34)C2C1=O (stereo unspecified) | i | i | i | i | i | i
Nc1n[nH]c2cc(=O)n(-c3ccc(Cl)cc3)nc12 | 76.6 | i | i | 54.0 | i | i
N#Cc1nc(-c2ccc(F)cc2)oc1NCc1ccccc1 | i | i | i | i | i | i
CC(NC(=O)c1cc(Br)ccc1Cl)c1ccccc1 (stereo unspecified) | i | 80 | i | i | i | i
CCCCOC(=S)NC(=O)c1sc2ccccc2c1Cl | 29 | i | i | i | i | i
Cc1cc(N)c(NC2=CC(=O)CC(C)(C)C2)cc1C | 22 | i | i | i | i | i
O=C(Nc1ccccc1)Nc1n[nH]c2nnc(-c3ccccc3)c(-c3ccccc3)c12 | i | nt | nt | nt | nt | nt
COc1ccc(S(=O)(=O)NCc2ccco2)cc1N(C)S(=O)(=O)c1ccccc1 | i | i | i | i | i | i
O=C(O)c1ccccc1-c1ccc(/C=C/c2cc(C(F)(F)F)[nH]c(=O)n2)o1 | i | i | i | 87 | 68 | i
CCn1nc(NC(=O)COC)c2cc3cccc(C)c3nc21 | 44 | nt | nt | nt | nt | nt
Cc1ccc(S(=O)(=O)C(C#N)c2nc3ccccc3nc2OCCO)cc1 (stereo unspecified) | 26 | i | i | i | i | i
Cc1ccc(C2C(C#N)=C(N)SC(N)=C2C#N)cc1 | nt | i | i | i | i | i
COc1ccc(OC)c(N=c2oc3cc(O)ccc3cc2C(N)=O)c1 | 157.7 | i | i | 117.2 | 119.7 | i
CC1(C)Cc2nc(N3CCOCC3)c(C#N)cc2CO1 | i | i | i | i | i | i
COc1ccc(C2c3ccc(O)cc3Oc3ncn(CC(C)C)c(=N)c32)cc1 (stereo unspecified) | i | i | i | 62 | i | i
CN1/C(=C/C(=O)c2ccc(Cl)cc2)Sc2cc3c(cc21)OCO3 | 36 | i | i | i | i | i
CC1=C(c2ccccc2)SC2=NCCN21 | i | nt | nt | nt | nt | nt
CC(C)C[C@H](NC(=O)OC(C)(C)C)C(=O)N[C@@H](CO)[C@H](O)[C@@H]1C[C@@H]1C(=O)N1CCCC1 | i | nt | nt | nt | nt | nt
OCCCNC(=S)Nc1ccc2nc(-c3ccccn3)c(-c3ccccn3)nc2c1 | 36 | i | i | i | i | i
CC(=O)N(CC1CCCO1)c1nnc(-c2cnccn2)s1 (stereo unspecified) | i | 76 | i | i | i | i
COc1cccc(CNC(=O)CN2CCC(c3nc4ccc(C)cc4[nH]3)CC2)c1 | i | i | i | i | i | i
Cc1cccn2c(=O)c3cc(C(=O)NC4CCCC4)c(=N)n(C4CCCC4)c3nc12 | 180.0 | i | i | 62.6 | i | 65.6
CCCCCCOC(=O)C(C#N)c1nc2ccccc2nc1N1CCN(C)CC1 (stereo unspecified) | 22.6 | i | i | i | i | i
COC(=O)c1ccc(C2C(C#N)=C(N)Oc3cc(O)ccc32)cc1 (stereo unspecified) | i | nt | nt | nt | nt | nt
CCOC(=O)c1cc(-c2csc(N/N=C/c3ccccc3Cl)n2)on1 | 42 | i | i | i | i | i
SMILES | RanGTP-Impb inh | TNF necrop inh | L929 necroptosis | Runt-SMMHC FRET | Runt-CBFb FRET | Hck-Nef inh
COc1ccc(Nc2ccc([N+](=O)[O-])cn2)cc1 | i | nt | nt | nt | nt | nt
COc1cc(/C=N/NC(=O)c2cc(-c3ccc4c(c3)OCO4)n[nH]2)ccc1O | i | i | i | i | i | i
CC(=O)N1CCC(=NNc2nc3ccccc3s2)CC1 | i | i | i | i | i | i
CC(=O)c1cccc(NC(=O)Nc2cccnc2)c1 | i | i | i | i | i | i
O=C(Nc1nc(-c2cccnc2)cs1)c1ccccc1Cl | i | i | i | i | i | i
CCC(C)[C@H](NC(=O)[C@@H]1Cc2c([nH]c3ccccc23)C2c3ccccc3C(=O)N21)C(=O)NCC1CCCO1 (stereo partly specified) | i | nt | nt | nt | nt | nt
Nc1nonc1-n1nnc(C(=O)N/N=C/c2ccc(OCc3ccccc3)cc2)c1CN1CCCCC1 | i | nt | nt | nt | nt | nt
c1ccc(CNc2c3ccccc3nc3ccccc23)cc1 | 91.3 | nt | nt | nt | nt | nt
O=C(CSCc1ccc([N+](=O)[O-])cc1)NC1CC2CCC1C2 (stereo unspecified) | i | 63 | i | i | i | i
O=C(NCc1ccco1)c1cc2nc(-c3cccs3)cc(C(F)(F)F)n2n1 | 19.9 | i | i | i | i | i
CC(C)N1CCc2c(sc(NC(=O)CN3C(=O)c4ccccc4C3=O)c2C(N)=O)C1 | 142 | i | i | 129 | 98 | i
COC(=O)c1c(C(=O)OC)c2cc(C(=O)c3ccccc3)ccn2c1Cl | 29 | i | i | i | i | i
Cc1ccc(CNS(=O)(=O)c2ccc(CN3C(=O)c4cccnc4C3=O)cc2)o1 | i | nt | nt | nt | nt | nt
Cc1c(O)ccc2c(CN3CCN(C/C=C/c4ccccc4)CC3)cc(=O)oc12 | 52.3 | i | i | 81.2 | i | i
O=C(COC(=O)c1cc(-c2ccc(Cl)s2)nc2ccccc12)NCc1ccco1 | i | i | i | i | i | i
O=C(NC(=S)N1CCN(c2ccccc2)CC1)c1ccc(S(=O)(=O)N2CCOCC2)cc1 | i | i | i | i | i | i
CCOC(=O)Cc1csc(NS(=O)(=O)c2ccc(Br)cc2)n1 | 37 | i | i | i | i | i
CCOc1cccc(OCCOCCNC(C)(C)C)c1 | i | i | i | i | i | i
CC1OC2(C)OC(=N)C1(C#N)C(C#N)(C#N)C2c1ccccc1 (stereo unspecified) | 23 | i | i | i | i | i
CCC(C)/C=C/C1=CC2=C(Cl)C(=O)C3(C)OC(=O)C(C(=O)C(C)C(C)O)C3C2=CO1 (stereo unspecified) | 88 | i | i | 85 | i | i
CC1=CC2=NC(=O)/C(=C\c3cc(C)n(-c4ccccc4)c3C)C(=N)N2O1 | i | i | i | i | i | i
CC1CC(C)(C)NC(=S)N1CCCC(=O)N1CCN(c2ccc(F)cc2)CC1 (stereo unspecified) | i | i | i | i | i | i
CCCCOc1ccc(/C=N/NC(=O)c2nnn(-c3nonc3N)c2CN2CCCCCC2)cc1 | 28 | nt | nt | nt | nt | nt
CC(=O)Oc1ccc(-c2cc3c(OC(C)=O)cc(OC(C)=O)cc3oc2=O)cc1 | 123 | nt | nt | nt | nt | nt
O=C1CSC(=S)N1 | i | nt | nt | nt | nt | nt
Cc1ccc(NC(=O)COc2ccccc2)cc1S(=O)(=O)N1CCCCCC1 | i | nt | nt | nt | nt | nt
CC(=O)c1cc2c(s1)-c1cc(F)ccc1OC2 | i | i | i | 88.1 | i | i
CC(Nc1ncnc2sccc12)c1ccccc1 (stereo unspecified) | 28 | nt | nt | nt | nt | nt
Cc1nn2c3c(cnc2c1-c1ccc(Cl)cc1)C(=O)CC(c1ccco1)C3 (stereo unspecified) | 19.0 | nt | nt | i | i | nt
O=C(CNCC1CCCCC1)Nc1ccc(OC(F)(F)F)cc1 | i | i | i | i | i | i
